From PMC11696060 (Nature Communications, 2025) come the findings set out here.

Experiment [1] deals with wild-type Arabidopsis seedlings. Briefly: Hypocotyl elongation assay, wild-type Arabidopsis co-treated with KAR2. Type of experiment: in vivo, Arabidopsis thaliana. The following applies: 0.3 µM KAR2.
The test system of experiment [2] is wild-type Arabidopsis seeds. It counts as in vivo, Arabidopsis thaliana. The following applies: after high temperature, 1 µM KAR2. A digest of the protocol:
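Sterilized, stratified Columbia seeds (~30 per well) sown on 0.2% phytoagar containing 1 µM KAR₂ and a concentration series of test compound. Incubated at 30 °C under continuous white light (20 μmol m⁻² s⁻¹) 48 h, then 22 °C for 48 h. Germination % = germinated/total seeds per well; 6 biological replicates, means ± SE; one-way ANOVA with Tukey's HSD.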

Regarding `O=C(N1CCc2ccccc21)n1ccnn1` [KK094], the “Concentration at which KAR2-suppressed hypocotyl length is restored” value in experiment [1] turned out to be 0.3 µM. Moreover, the “Concentration inhibiting the recovery of seed germination by KAR2” value in experiment [2] was 100 µM.
